ChEMBL document CHEMBL1136527, “Antifungal activity of a Candida albicans GGTase I inhibitor-alanine conjugate. Inhibition of Rho1p prenylation in C. albicans” (Bioorg Med Chem Lett, 2003)
Converted amounts (≈) assume the structure as drawn.

Legend:
[1] = target: Protein farnesyltransferase (Candida albicans); experiment: Inhibition of Candida albicans Farnesyltransferase
Candida albicans [2] = experiment: Inhibition of Candida albicans after addition of amino acids at 1 mM; format: functional
Method in brief: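 MIC against C. albicans SC5314 in YNBGlc medium (YNB without amino acids plus histidine, methionine, tryptophan, glutamine, 2% glucose), further supplemented with an amino acid mixture at 1mM final, to compete for permease uptake.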

[3] = target: Geranylgeranyl transferase type I (Candida albicans); experiment: Inhibition of Candida albicans Geranylgeranyl transferase type I
Candida albicans [4] = experiment: Fungicidal activity against Candida albicans; format: functional
Candida albicans [5] = experiment: Inhibitory of Candida albicans; format: functional
Method in brief: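 MIC against C. albicans SC5314 in YNBGlc medium: yeast nitrogen base without amino acids, supplemented with histidine, methionine, tryptophan, glutamine and 2% glucose.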

Row | Structure (SMILES) | IC50 [1] [nM] | MIC (Candida albicans [2]) [µg/mL] | IC50 [3] [nM] | MFC (Candida albicans [4]) [µg/mL] | MIC (Candida albicans [5]) [µg/mL]
1 | CC(C)C[C@H](NC(=O)C1(c2ccccc2)CCN(C(=O)[C@@H](N)CS)CC1)C(=O)N[C@@H](C)C(=O)O | 3000 | > 64 | 10 | 2 (≈ 4.06 µM) | 1 (≈ 2.03 µM)
2 | CC(C)C[C@H](NC(=O)C1(c2ccccc2)CCN(C(=O)[C@@H](N)CS)CC1)C(=O)O | 200 |  | < 5 | > 128 | > 128
3 | COC(=O)[C@H](CC(C)C)NC(=O)C1(c2ccccc2)CCN(C(=O)[C@@H](N)CS)CC1 |  |  | 5 | > 128 | > 128
